Source: ChEMBL document CHEMBL1250525, “Structure-activity relationships in 1,4-benzodioxan-related compounds. 10. Novel α1-adrenoreceptor antagonists related to openphendioxan: synthesis, biological evaluation, and α1d computational study” (Bioorg Med Chem, 2010)

How the values were obtained:
[1] = target: T1, Alpha-1A adrenergic receptor (Rattus norvegicus) (UniProt P43140); test: Antagonist activity at adrenergic alpha1A receptor in Wistar rat vas deference assessed as inhibition of (-)-noradrenaline-indcuced contraction; assay type: functional
T1 sequence (whole entry): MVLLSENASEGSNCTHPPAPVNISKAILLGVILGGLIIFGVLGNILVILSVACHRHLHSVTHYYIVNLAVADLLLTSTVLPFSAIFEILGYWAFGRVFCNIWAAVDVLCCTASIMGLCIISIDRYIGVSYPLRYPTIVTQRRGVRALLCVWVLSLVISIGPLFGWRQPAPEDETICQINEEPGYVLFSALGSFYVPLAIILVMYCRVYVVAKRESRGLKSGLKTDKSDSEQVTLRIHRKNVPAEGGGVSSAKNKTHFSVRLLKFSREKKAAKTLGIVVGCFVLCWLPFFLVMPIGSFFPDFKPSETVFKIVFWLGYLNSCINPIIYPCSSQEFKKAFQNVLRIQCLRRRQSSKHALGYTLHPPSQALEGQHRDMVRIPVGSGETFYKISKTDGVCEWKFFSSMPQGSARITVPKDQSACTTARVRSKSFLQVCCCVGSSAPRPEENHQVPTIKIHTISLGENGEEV
Method in brief: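 Tissue in Tyrode with 0.1 µM cocaine, equilibrated 60 min with washes every 15 min, primed twice with 10 µM noradrenaline. A noradrenaline curve gave the basal response. Antagonist 30 min, then 30 min washing, then a new agonist curve.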

[2] = target: T2, Alpha-1D adrenergic receptor (Rattus norvegicus) (UniProt P23944); test: Antagonist activity at adrenergic Alpha-1D receptor in Wistar rat thoracic aorta assessed as inhibition of (-)-noradrenaline-indcuced contraction; assay type: functional, tissue-based
T2 sequence (whole entry): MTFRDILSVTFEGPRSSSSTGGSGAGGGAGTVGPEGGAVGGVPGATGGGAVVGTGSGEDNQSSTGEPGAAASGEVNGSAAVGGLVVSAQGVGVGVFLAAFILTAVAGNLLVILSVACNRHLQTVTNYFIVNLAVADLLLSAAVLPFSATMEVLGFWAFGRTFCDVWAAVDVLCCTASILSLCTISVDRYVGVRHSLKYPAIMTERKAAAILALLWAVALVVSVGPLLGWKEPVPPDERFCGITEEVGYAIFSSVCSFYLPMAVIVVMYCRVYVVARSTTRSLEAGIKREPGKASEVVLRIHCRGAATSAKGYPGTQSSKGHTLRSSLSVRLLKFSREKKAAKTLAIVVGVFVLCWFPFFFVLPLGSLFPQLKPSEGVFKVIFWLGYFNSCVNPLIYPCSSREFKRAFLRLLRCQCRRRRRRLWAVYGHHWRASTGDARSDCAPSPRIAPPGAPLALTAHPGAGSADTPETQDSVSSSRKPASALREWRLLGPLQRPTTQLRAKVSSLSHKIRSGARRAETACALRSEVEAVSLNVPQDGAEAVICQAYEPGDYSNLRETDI

[3] = target: T3, Alpha-1B adrenergic receptor (Homo sapiens, UniProt P35368); test: Displacement of [3H]prazosin from human adrenergic Alpha-1B expressed in CHO cells; assay type: cell-based
T3 sequence (P35368 whole entry): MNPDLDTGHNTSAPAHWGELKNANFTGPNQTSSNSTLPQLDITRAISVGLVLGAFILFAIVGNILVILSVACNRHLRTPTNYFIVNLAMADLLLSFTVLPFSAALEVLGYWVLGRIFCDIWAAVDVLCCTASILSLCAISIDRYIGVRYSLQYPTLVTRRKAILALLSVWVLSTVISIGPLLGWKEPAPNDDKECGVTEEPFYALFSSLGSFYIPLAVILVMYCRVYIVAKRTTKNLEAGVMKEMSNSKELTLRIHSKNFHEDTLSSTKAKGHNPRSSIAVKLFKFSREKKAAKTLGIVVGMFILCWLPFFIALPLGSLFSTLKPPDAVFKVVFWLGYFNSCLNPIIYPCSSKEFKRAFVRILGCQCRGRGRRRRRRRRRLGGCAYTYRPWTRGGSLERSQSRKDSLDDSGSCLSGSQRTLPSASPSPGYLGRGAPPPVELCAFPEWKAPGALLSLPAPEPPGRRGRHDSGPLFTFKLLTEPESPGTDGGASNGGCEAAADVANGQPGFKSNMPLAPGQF
Method in brief: (§1)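 Membranes (30 µg protein) from CHO cells stably expressing each cloned human α1 subtype, labelled with [3H]prazosin. Nonspecific binding with 10 µM phentolamine. Stopped with ice-cold Tris–HCl and filtration on 0.2% polyethyleneimine-treated glass-fibre filters. Ki from IC50 by Cheng–Prusoff, nonlinear fitting. Mean ± SE of 2–3 experiments in triplicate.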

[4] = target: T4, Alpha-1D adrenergic receptor (Homo sapiens, UniProt P25100); test: Displacement of [3H]prazosin from human adrenergic Alpha-1D expressed in CHO cells; assay type: cell-based; method in brief: as §1
T4 sequence (P25100 whole entry): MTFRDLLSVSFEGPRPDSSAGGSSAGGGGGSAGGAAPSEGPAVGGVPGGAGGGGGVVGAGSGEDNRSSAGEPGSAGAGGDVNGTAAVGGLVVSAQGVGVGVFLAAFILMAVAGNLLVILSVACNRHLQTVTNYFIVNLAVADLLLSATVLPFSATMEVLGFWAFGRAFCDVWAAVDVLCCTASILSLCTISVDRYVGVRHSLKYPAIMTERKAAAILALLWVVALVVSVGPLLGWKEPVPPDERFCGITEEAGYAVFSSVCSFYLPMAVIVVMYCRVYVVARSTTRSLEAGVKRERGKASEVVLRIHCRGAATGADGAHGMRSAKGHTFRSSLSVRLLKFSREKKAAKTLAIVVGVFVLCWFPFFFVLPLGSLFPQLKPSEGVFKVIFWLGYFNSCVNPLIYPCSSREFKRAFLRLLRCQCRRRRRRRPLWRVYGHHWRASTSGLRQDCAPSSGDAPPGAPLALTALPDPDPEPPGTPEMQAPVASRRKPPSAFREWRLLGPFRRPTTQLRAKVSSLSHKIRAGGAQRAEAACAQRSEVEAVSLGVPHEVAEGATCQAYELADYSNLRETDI

[5] = target: T5, 5-hydroxytryptamine receptor 1A (Homo sapiens, UniProt P08908); test: Displacement of [3H]8-OH-DPAT from human adrenergic 5HT1A expressed in human HeLa cells; assay type: cell-based
T5 sequence (P08908 whole entry): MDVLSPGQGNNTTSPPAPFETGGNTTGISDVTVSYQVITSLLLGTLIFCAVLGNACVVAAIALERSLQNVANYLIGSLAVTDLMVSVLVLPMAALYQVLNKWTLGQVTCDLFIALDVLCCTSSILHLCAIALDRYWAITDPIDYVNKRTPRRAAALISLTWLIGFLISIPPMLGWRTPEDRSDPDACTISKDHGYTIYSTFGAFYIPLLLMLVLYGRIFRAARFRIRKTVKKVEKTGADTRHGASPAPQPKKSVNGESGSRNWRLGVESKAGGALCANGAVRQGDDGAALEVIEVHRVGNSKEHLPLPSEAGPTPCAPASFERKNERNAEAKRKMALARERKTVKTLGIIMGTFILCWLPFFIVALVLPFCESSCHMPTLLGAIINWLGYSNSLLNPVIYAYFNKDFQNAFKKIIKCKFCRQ
Method in brief: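 HeLa cells stably carrying human 5-HT1A clone G-21, grown in DMEM with 10% FCS. Membranes in 50 mM Tris–HCl pH 7.4, 2.5 mM MgCl2, 10 µM pargyline, with 0.7–1.4 nM [3H]8-OH-DPAT for 30 min at 30 °C. Nonspecific binding with 10 µM 5-HT. Filtration stop. Ki by Cheng–Prusoff. Mean ± SE of 2–3 experiments in triplicate.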

[6] = target: T6, Alpha-1B adrenergic receptor (Rattus norvegicus) (UniProt P15823); test: Antagonist activity at adrenergic Alpha-1B receptor in Wistar rat spleen assessed as inhibition of […]-indcuced contraction; assay type: functional, tissue-based
T6 sequence (whole entry): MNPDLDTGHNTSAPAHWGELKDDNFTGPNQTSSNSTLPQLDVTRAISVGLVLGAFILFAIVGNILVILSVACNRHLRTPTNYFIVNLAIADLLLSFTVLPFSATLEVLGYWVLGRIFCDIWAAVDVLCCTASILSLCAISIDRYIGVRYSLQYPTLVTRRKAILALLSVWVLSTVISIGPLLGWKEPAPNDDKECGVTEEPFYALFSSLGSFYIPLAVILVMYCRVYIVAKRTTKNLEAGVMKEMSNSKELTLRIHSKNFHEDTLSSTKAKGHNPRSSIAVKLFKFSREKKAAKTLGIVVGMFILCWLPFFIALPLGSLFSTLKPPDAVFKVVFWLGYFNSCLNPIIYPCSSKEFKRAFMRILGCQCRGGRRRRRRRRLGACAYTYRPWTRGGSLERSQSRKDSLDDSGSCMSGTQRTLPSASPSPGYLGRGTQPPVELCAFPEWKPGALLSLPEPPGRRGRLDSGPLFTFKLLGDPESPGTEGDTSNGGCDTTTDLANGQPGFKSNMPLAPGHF

[7] = target: T7, Alpha-1A adrenergic receptor (Homo sapiens, UniProt P35348); test: Displacement of [3H]prazosin from human adrenergic alpha1A expressed in CHO cells; assay type: cell-based; method in brief: as §1
T7 sequence (P35348 whole entry): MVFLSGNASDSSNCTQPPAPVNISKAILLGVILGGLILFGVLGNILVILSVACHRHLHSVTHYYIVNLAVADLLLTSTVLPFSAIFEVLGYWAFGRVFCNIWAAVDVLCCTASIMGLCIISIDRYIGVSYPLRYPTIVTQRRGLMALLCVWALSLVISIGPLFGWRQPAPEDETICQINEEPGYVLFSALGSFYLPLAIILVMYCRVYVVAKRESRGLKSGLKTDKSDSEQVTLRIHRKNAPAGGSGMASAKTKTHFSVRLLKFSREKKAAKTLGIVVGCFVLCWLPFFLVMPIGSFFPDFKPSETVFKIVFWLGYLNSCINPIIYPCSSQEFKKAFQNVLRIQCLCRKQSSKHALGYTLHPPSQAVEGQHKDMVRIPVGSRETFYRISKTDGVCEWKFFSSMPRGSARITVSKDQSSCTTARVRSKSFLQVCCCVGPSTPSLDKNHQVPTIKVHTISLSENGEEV

Structure (SMILES)	pKb [1]	pKb [2]	Ki [3] [nM]	Ki [4] [nM]	Ki [5] [nM]	pKb [6]	Ki [7] [nM]
COc1cccc(OC)c1OCCNCC1COc2ccccc2O1 (configuration not stated)	9.51	8.8				8.16	
COc1cccc(OC)c1[S+]([O-])CCNCCOc1ccccc1OCc1ccccc1 (configuration not stated)	7.95	7.49	15.8	2.75	3.16	7.65	20
COc1ccccc1OCCNCCOc1ccccc1OCc1ccccc1	7.95	8.08	20	3.98	2.51	7.89	3.16
COc1cccc(OC)c1SCCNCCOc1ccccc1OCc1ccccc1	8.74	9.47	0.501	0.178	15.8	8.57	3.16
COc1cccc(OC)c1CCCNCCOc1ccccc1OCc1ccccc1	7.8	8.12	6.92	1.2	2.51	7.34	9.77
CCOc1ccccc1OCCNCCOc1ccccc1OCc1ccccc1	8.03	8.35	12.6	3.72	5.01	7.94	2

The remaining lines, values ahead:

pKb [1]	pKb [2]	Ki [3] [nM]	Ki [4] [nM]	Ki [5] [nM]	pKb [6]	Ki [7] [nM]	Structure (SMILES)
8.16	8.74	7.94	0.741	31.6	7.84	2.51	COc1cccc(Cl)c1OCCNCCOc1ccccc1OCc1ccccc1
8.41	8.92	5.01	0.513	15.8	8.19	1.12	COc1cccc([N+](=O)[O-])c1OCCNCCOc1ccccc1OCc1ccccc1
8.39	9.37				8.3		COc1cccc(OC)c1OCCNCCOc1ccccc1OCc1ccccc1
8.35	8.36	5.01	0.912	3.98	7.91	2.51	COc1cccc(C)c1OCCNCCOc1ccccc1OCc1ccccc1
7.65	7.32	100	17.8	7.94	7.74	10	c1ccc(COc2ccccc2OCCNCCOc2ccccc2)cc1
7.92	8.03	0.794	0.389	31.6	8.57	3.16	CCOc1cccc(OCC)c1OCCNCCOc1ccccc1OCc1ccccc1
6.57	8.02	79.4	7.08	31.6	7.75	6.31	Clc1cccc(Cl)c1OCCNCCOc1ccccc1OCc1ccccc1
7.33	7.59	100	14.1	15.8	7.78	7.94	Cc1cccc(C)c1OCCNCCOc1ccccc1OCc1ccccc1
7.44	7.44	100	15.1	12.6	7.02	5.01	Oc1cccc(O)c1OCCNCCOc1ccccc1OCc1ccccc1
